# Screens (PubChem BioAssay)
# The list is not random: actives were taken first. Their share in the collection is about 4.5%.
# CHOP inh: inhibitors of CHOP promoter induction, primary screen, cell-based, unfolded protein response, luciferase reporter; CHO-K1 CHOP-promoter luciferase, tunicamycin-induced, 15-18 h; inhibition, % at 10 µM; actives 3.8% (n = 220,000); AID 2732, 2010;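 active = compounds that reduced the stress-induced luciferase reporter signal by more than about 70% of percent inhibition, limit read from the data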;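 also: 0% = tunicamycin plus vehicle and 100% = wells without tunicamycin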
# UPR XBP1 act: activators of adaptive XBP1 UPR arm, primary screen, cell-based, CHO-XBP1 luciferase reporter, luminescence, uHTS; IRE1-XBP1 UPR activation; percent of tunicamycin response, DMSO as zero; activation, % at 20 µM; AID 463104, 2010; actives 0.33% (n = 330,000);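 active = versus positive control, 20 µM dose yields 30% or more activation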;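 also: 100% = tunicamycin at 10 µg/mL and 0% = DMSO only wells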
#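 Signal: luciferase luminescence; Assay system: CHO-XBP1 luciferase reporter cells; Amount: one thousand reporter cells per well; Dosing: 20 µM single concentration, DMSO 1%; Benchmarks: high control tunicamycin 10 µg/mL final, low control DMSO vehicle only; Schedule: 6 h compound exposure at 37 °C, 5% CO2; Evaluation: percent activation relative to tunicamycin reference.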
# M18AAP inhibitor: PfM18AAP inhibitors, malaria aminopeptidase, primary screen, biochemical, QFRET, recombinant enzyme. M18 aspartyl aminopeptidase (Plasmodium falciparum 3D7). H-Glu-NHMec fluorogenic cleavage. inhibition, % at 7.35 µM. actives 1.2% (n = 290,000);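 active = inhibition above the campaign mean inhibition over all tested compounds plus 3 SD, cut at about 28% in these data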;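 also: 0% = plate median of test compound wells and 100% = 2 mM ZnCl2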
# CHOP UPR activ: activators of apoptotic CHOP UPR arm, primary screen, cell-based, CHO-CHOP luciferase reporter, luminescence, uHTS; UPR activation; percent of tunicamycin response over DMSO baseline; activation, % at 10 µM; actives 0.34% (n = 330,000); AID 449763, 2010;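 active = at 10 µM dose, activation of 40% or more, normalized to positive control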;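 also: 100% = tunicamycin at 10 µg/mL and 0% = DMSO alone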
#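 Assay system: CHO cells with stable CHOP pathway luciferase reporter; Buffer or medium: F12 plus 10% serum; Times: 16-18 h cell attachment, then 6 h compound exposure, 37 °C; Signal: luciferase luminescence; Read-out basis: percent activation relative to tunicamycin control; Control set: tunicamycin high control, DMSO low control.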
# p97 ATPase inh: inhibitors of human p97 ATPase, primary screen, biochemical; AID 1481, 2009; inhibition, % at 8 µM; actives 0.42% (n = 220,000); Transitional endoplasmic reticulum ATPase (Homo sapiens), P55072; recombinant p97 ATPase, Kinase-Glo ATP luminescence, 3 h; in the data active = inhibition above about 15%;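 also: 0% = DMSO vehicle and 100% = wells lacking enzyme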
# Target sequence (P55072 whole entry, looked up): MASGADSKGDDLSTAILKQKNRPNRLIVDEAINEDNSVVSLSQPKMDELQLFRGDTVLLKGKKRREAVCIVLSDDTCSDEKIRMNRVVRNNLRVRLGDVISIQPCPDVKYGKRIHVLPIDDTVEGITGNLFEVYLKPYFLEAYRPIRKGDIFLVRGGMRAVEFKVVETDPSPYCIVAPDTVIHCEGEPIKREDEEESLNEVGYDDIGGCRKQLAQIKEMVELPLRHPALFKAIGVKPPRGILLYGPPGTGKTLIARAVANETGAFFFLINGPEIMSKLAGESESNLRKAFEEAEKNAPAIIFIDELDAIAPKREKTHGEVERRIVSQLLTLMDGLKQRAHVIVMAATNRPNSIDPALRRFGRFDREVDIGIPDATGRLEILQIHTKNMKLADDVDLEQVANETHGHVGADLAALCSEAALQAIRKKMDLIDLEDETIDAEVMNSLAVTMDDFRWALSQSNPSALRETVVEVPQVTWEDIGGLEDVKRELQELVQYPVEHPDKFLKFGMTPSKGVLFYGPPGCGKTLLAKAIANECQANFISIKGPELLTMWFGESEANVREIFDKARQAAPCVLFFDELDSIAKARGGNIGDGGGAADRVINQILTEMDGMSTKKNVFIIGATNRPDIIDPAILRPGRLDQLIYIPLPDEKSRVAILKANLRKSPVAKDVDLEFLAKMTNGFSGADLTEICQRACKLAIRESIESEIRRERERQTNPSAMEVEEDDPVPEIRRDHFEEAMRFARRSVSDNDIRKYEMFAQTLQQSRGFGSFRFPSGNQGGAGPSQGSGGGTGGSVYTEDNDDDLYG
# HCV NS3 hel inh: inhibitors of HCV NS3 helicase, primary screen, biochemical, Cy5 molecular beacon fluorescence. NS3 helicase DNA unwinding. inhibition, % at 10.9 µM. actives 0.56% (n = 290,000);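 active = inhibition above the mean of all tested compounds plus 3 SD, set per campaign, cut at about 35% in these data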;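 also: 0% = DMSO wells and 100% = thioflavine S control wells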
#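 Control set: DMSO versus 110 µM thioflavine S; Material: NS3 helicase fragment of HCV; Measured by: Cy5 fluorescence at 0 and 60 min, beacon hairpin quenching; Read-out basis: percent inhibition from t60/t0 fluorescence ratio; Times: reaction time 60 min, 25 °C; Repeats: single replicate; Compound dosing: single dose, 10.9 µM nominal final, DMSO 0.8% final.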
# p97 inh conf: p97 ATPase inhibitors, retest, confirmation, biochemical | shares compounds with p97 ATPase inh | recombinant p97 ATPase, Kinase-Glo ATP luminescence | inhibition, % at 8 µM | actives 44% (n = 760);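 active = percent inhibition of p97 ATPase above a set limit, the primary screen's mean plus 3 SD, cut at about 15% in these data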;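 also: 0% = DMSO wells and 100% = wells lacking p97 protein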
# NS3 hel confirm: HCV NS3 helicase inhibitors, retest, confirmation, biochemical, Cy5 molecular beacon fluorescence, triplicate. shares compounds with HCV NS3 hel inh. AID 1943, 2009. actives 31% (n = 1,600). inhibition, % at 10.9 µM. NS3 helicase DNA unwinding;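 active = inhibition above the mean of all tested compounds plus 3 SD, cutoff set per campaign, cut at about 36% in these data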
# FID counter trip: compounds displacing fluorescent DNA intercalator, artefact control for HCV NS3 helicase inhibitor project, biochemical, FID fluorescence, triplicate; actives 4% (n = 1,600); DNA fluorescent intercalator displacement; shares compounds with HCV NS3 hel inh; inhibition, % at 7.9 µM; in the data active = inhibition above about 37%;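 also: 0% = vehicle and 100% = reference compound; higher means more displacement of ethidium bromide from the DNA hairpin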
# CHOP inh conf: retest of CHOP induction inhibitors, confirmation, cell-based; shares compounds with CHOP inh; CHO-CHOP promoter luciferase reporter, tunicamycin-induced, luminescence; inhibition, % at 10 µM; actives 45% (n = 2,100);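 active = mean of three repeat readings of reporter signal inhibition above a set limit, cut at about 70% in these data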;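 also: 0% = tunicamycin plus vehicle and 100% = wells lacking tunicamycin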
# * hit, by the source's call; / = not tested or not shown.
SMILES,CHOP inh,UPR XBP1 act,M18AAP inhibitor,CHOP UPR activ,p97 ATPase inh,HCV NS3 hel inh,NS3 hel confirm,FID counter trip,others
O=c1[nH]c(=S)[nH]c(O)c1N=Nc1ccc(S(=O)(=O)N2CCOCC2)cc1,0,-4,12,1,7,-13,/,/,
CC(C)c1ccc(-n2c(O)c(/C=N/NC(=O)c3ccccc3O)c(=O)[nH]c2=S)cc1,6,-4,6,0,10,74*,74*,21,
CCCCn1c(NS(=O)(=O)c2ccccc2)c(C(=O)OCC)c2nc3ccccc3nc21,50,/,12,/,21*,37*,58*,-39,p97 inh conf=2
CCOc1ccc(N2C(=O)/C(=C/c3ccco3)C(=O)NC2=S)cc1,/,-5,1,37,/,30,/,/,
C=CCn1c(O)c(C(CC)=Nc2cccc(C(=O)O)c2)c(=O)[nH]c1=O,-5,-3,1,-2,4,4,/,/,
CCOC(=O)C1(CCc2ccccc2)CCN(Cc2ccc3c(c2)OCCO3)CC1,10,-3,-8,-2,-2,-17,/,/,
Cn1c(O)c(/C=N/N2CCOCC2)c(=O)[nH]c1=S,-1,4,-8,2,8,-2,/,/,
O=C(O)c1ccccc1-c1ccc(C=C2C(=O)N(c3ccccc3)C(=S)N(c3ccccc3)C2=O)o1,/,1,8,0,/,42*,69*,9,
O=C1NC(=O)N(Cc2ccc(F)cc2)C(=O)/C1=C\C=C\c1ccco1,0,-1,18,-1,2,41*,32,20,
COc1cc(C)c(-c2nc(CN3C[C@@H]4C[C@@H](C3)c3cccc(=O)n3C4)c(C)o2)cc1C,21,1,-1,0,0,-2,/,/,
O=C1CN=C(c2ccccc2)c2cc(Br)ccc2N1Cc1cc(=O)n2ccccc2n1,45,0,3,0,5,-3,/,/,
CCCCN1C(=O)/C(=C/C=C/c2ccco2)C(=O)NC1=S,-30,/,11,/,-6,62*,57*,24,
COC(=O)C1=C(c2ccc(OCc3ccccc3)cc2)C[C@@H]2CC[C@H]1N2C(=O)NCCCc1ccccc1,/,0,/,7,/,/,/,/,
Cc1c2ccncc2c(C)c2c1[nH]c1ccccc12,69,-6,-5,-4,3,42*,57*,83*,
CCC(C)NC(=O)c1c(N)n(CC2CCCO2)c2nc3ccccc3nc12 (configuration not stated),96*,1,3,1,29*,4,/,/,p97 inh conf=-4;CHOP inh conf=103*
Cn1cccc1/C=C1/C(=O)NC(=S)N(Cc2ccc(F)cc2)C1=O,-85,17,-5,34,2,45*,78*,18,
O=c1[nH]c(=S)n(CCC2=CCCCC2)c(O)c1/C=N/N1CCOCC1,11,-2,3,1,1,41*,-8,11,
C=CCn1c(O)c(C(C)=Nc2cccc(C(F)(F)F)c2)c(=O)[nH]c1=O,7,1,2,-1,3,-5,/,/,
COc1ccc(CN2C(=O)NC(=O)/C(=C/c3cc(OC)c(OC)c(OC)c3)C2=O)cc1,-3,-2,0,1,6,4,/,/,
CN(C)c1ccc(N=Cc2c(O)n(CCC3=CCCCC3)c(=O)[nH]c2=O)cc1,-29,2,7,0,6,40*,-1,-8,
O=C(CNC1CCCCC1)N1CCC2(CC1)OCCO2,-1,-1,-3,-2,-1,-4,/,/,
CCCCN1C(=O)/C(=C/c2ccc(N(C)C)cc2)C(=O)N(Cc2ccco2)C1=O,13,2,-11,0,-1,26,/,/,
O=c1[nH]c(=O)n(CCC2=CCCCC2)c(O)c1/C=N/N1CCOCC1,2,-2,7,-2,6,35,/,/,
O=C1NC(=O)N(Cc2ccco2)C(=O)/C1=C/c1cccn1CCOc1ccccc1Cl,61,-1,9,1,9,43*,2,-1,
CN[C@H]1C[C@H]2O[C@@](C)([C@H]1OC)n1c3ccccc3c3c4c(c5c6ccccc6n2c5c31)C(=O)NC4,108*,-11,1,-6,15*,-83,/,/,p97 inh conf=12;CHOP inh conf=121*
SMILES,CHOP inh,UPR XBP1 act,M18AAP inhibitor,CHOP UPR activ,p97 ATPase inh,HCV NS3 hel inh,NS3 hel confirm,FID counter trip,others
COc1ccc(-n2c(O)c(/C=C3\C=Nc4ccc(Br)cc43)c(=O)[nH]c2=O)c(OC)c1,/,3,24,4,/,20,/,/,
O=C(O)c1ccccc1NC(=O)N1C[C@H]2C[C@@H](C1)c1cccc(=O)n1C2,/,-1,6,-2,/,42*,-9,8,
O=C(O)Cn1cc(/C=C2\C(=O)NC(=O)N(c3ccc(Br)cc3)C2=O)c2ccccc21,/,-4,16,1,/,49*,28,-8,
Cc1ccc(N2C(=O)NC(=O)/C(=C/c3ccoc3)C2=O)cc1,-48,/,0,/,13,35,/,/,
NS(=O)(=O)c1ccc(-c2ccc(C=C3C(=O)NC(=S)NC3=O)o2)cc1,/,-1,15,2,/,10,/,/,
CCCCN1C(=O)/C(=C\c2ccco2)C(=O)N(CCc2ccccc2)C1=O,-29,0,-21,0,1,38*,69*,15,
COCCNC(=O)c1ccc(N2CC3CC(C2)c2cccc(=O)n2C3)c([N+](=O)[O-])c1 (configuration not stated),-7,-5,2,-2,4,-1,/,/,
COc1ccc(CN2C(=O)NC(=O)/C(=C/c3ccoc3)C2=O)cc1,-20,4,-7,0,8,54*,17,15,
NNC(=O)CN1C(=O)CN=C(c2ccccc2)c2cc(Br)ccc21,-10,-1,-2,0,-7,54*,-14,-29,
